From PubChem
In the library only some 2.7% were active in any assay of this set; here they are far more common.
HTRA1 inhibitor = HTRA1 serine protease inhibitors, primary screen, biochemical, fluorescence polarization, HTS; Q92743; recombinant HTRA1, FP-rhodamine activity-based probe; inhibition, % at 5.96 µM; 0.5% of 340,000 active; AID 504803, 2011; in the data active = inhibition above about 36%;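 also: 0% = enzyme with DMSO and 100% = wells lacking enzyme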
ABHD4 inh = ABHD4 inhibitors, primary screen, biochemical, fluorescence polarization, mouse; (Lyso)-N-acylphosphatidylethanolamine lipase (Mus musculus), Q8VD66; purified mABHD4, FP-Rh probe fluorescence polarization; inhibition, % at 8.92 µM; 0.54% of 370,000 active;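 active = inhibition exceeding the mean over every tested compound plus 3 SD, cut at about 30% in these data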;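 also: 0% = plate median of compound wells and 100% = S159A mutant with DMSO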
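Assay system: wild-type mouse ABHD4 protein; compound: single nominal dose of 8.92 µM, 0.89% DMSO final; schedule: 45 min + 60 min at 25 °C; measured by: FP readout, ex 525 nm / em 598 nm; evaluation: % inhibition of FP-Rh probe binding versus controls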
SIAE inh = human SIAE inhibitors, primary screen, biochemical, fluorescence polarization, FP-Rh probe, 1536-well HTS; Sialate O-acetylesterase (Homo sapiens), Q9HAT2; SIAE FP-Rh probe binding; inhibition, % at 9.66 µM; 0.69% of 370,000 active;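 active = inhibition above a cutoff: mean of compounds within the control limits plus 3 SD of those, cut at about 17% in these data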;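 also: 0% = plate median of compound wells and 100% = probe without SIAE protein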
Target sequence (Q9HAT2 whole entry, looked up): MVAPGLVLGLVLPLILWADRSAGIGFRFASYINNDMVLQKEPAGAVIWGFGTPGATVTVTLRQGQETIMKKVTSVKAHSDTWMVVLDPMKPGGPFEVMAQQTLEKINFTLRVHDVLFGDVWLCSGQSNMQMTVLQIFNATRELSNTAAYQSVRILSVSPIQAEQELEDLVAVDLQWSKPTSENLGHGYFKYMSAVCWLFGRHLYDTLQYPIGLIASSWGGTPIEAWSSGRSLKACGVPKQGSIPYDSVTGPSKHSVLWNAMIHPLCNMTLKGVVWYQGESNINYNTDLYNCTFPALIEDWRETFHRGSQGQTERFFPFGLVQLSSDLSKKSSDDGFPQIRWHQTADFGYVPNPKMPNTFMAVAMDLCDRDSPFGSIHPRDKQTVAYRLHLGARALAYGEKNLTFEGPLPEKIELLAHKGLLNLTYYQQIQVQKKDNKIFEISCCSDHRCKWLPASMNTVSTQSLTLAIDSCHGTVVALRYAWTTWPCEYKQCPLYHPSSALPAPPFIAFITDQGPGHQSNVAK
PRMT1 inh = PRMT1 methyltransferase inhibitors, primary screen, biochemical, fluorescence polarization. recombinant PRMT1, activity-based probe fluorescence polarization. inhibition, % at 2.79 µM. Protein arginine N-methyltransferase 1 (Homo sapiens), Q99873. AID 652257, 2013. 1.3% of 370,000 active;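 active = inhibition above about 21% made by adding two undisclosed values, limit read from the data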
TCR-CD3 inh = inhibitors of human TCR-CD3 interaction, primary screen, biochemical, fluorescence, TAMRA-labeled TCR probe. T-cell receptor (TCR). inhibition, % at 9.4 µM. 0.37% of 360,000 active;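 also: recombinant mutant TCR 2C K166C tagged with TAMRA read by polarization; 0% = receptor in buffer alone and 100% = receptor with positive control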
HTRA1 conf = HTRA1 protease inhibitors, retest, confirmation, biochemical, fluorescence polarization. shares compounds with HTRA1 inhibitor. 66% of 1,600 active. inhibition, % at 5.96 µM. AID 540248, 2011. recombinant HTRA1, FP-rhodamine activity-based probe;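 active = mean inhibition over three repeats above a set limit taken from the earlier primary screen, cut at about 37% in these data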;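 also: 0% = HTRA1 with DMSO and 100% = wells lacking HTRA1; inhibitors block probe binding so polarization drops and inhibition rises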
BSA probe FL = compounds interfering with TAMRA-BSA probe, counter-screen for TCR-CD3 interaction inhibitor project, biochemical, fluorescence, TAMRA-labeled BSA; inhibition, % at 9.4 µM; 10% of 1,200 active; TAMRA-labeled BSA probe fluorescence counterscreen; AID 652035, 2013; shares compounds with TCR-CD3 inh; in the data active = inhibition above about 23%;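 also: 0% = buffer low control and 100% = reference high control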
TCR-CD3 inh conf = TCR-CD3 interaction inhibitors, retest, confirmation, biochemical, fluorescence, TAMRA-labeled TCR probe; shares compounds with TCR-CD3 inh; inhibition, % at 9.4 µM; TAMRA-labeled TCR probe fluorescence binding assay; AID 652036, 2013; 48% of 1,200 active
PRMT1 inh conf = PRMT1 methyltransferase inhibitors, confirmation, biochemical, fluorescence polarization, triplicate; recombinant His-PRMT1, activity-based probe fluorescence polarization; inhibition, % at 2.79 µM; shares compounds with PRMT1 inh; AID 687036, 2013; 42% of 3,300 active;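 active = mean inhibition across replicates above the hit cutoff derived for the earlier primary screen, cut at about 22% in these data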
mABHD4 conf = ABHD4 inhibitors, retest, confirmation, biochemical, fluorescence polarization, mouse. shares compounds with ABHD4 inh. purified mABHD4, FP-Rh probe fluorescence polarization. inhibition, % at 8.92 µM. 55% of 1,800 active. AID 720658, 2013;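 active = mean inhibition across replicates above the hit cutoff set in the primary screen, cut at about 30% in these data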;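 also: 0% = wild-type ABHD4 with DMSO and 100% = catalytically dead S159A mutant with DMSO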
Starred values were filed as active, the others as inactive. Rule as the data show it, unless noted: active = inhibition above about 19%; inactive = the rest.

Results for COc1cc(CN2C(=O)C(C)ON=C2c2cccs2)cc(OC)c1 (centres undefined) ?
ABHD4 inh: 0.5; SIAE inh: 3.2; PRMT1 inh: 2.5; TCR-CD3 inh: -7.0

What do the screens show for `Oc1c(Cl)cc(Cl)c2c1NCCC2`?
HTRA1 inhibitor: 51.5*; ABHD4 inh: 38.0*; SIAE inh: 14.4; PRMT1 inh: 19.3; TCR-CD3 inh: 5.1; HTRA1 conf: 30.1; mABHD4 conf: 37.4*

Results for C=C1c2cccc(O)c2C(=O)C2C(=O)[C@]3(O)C(=O)C(C(N)=O)C(=O)[C@@H](N(C)C)[C@@H]3[C@@H](O)[C@H]12 (some centres undefined) ?
HTRA1 inhibitor: 45.9*; ABHD4 inh: 84.8*; SIAE inh: 47.0*; PRMT1 inh: 61.5*; TCR-CD3 inh: 27.5*; HTRA1 conf: 37.6*; BSA probe FL: -4.4; TCR-CD3 inh conf: 14.2; PRMT1 inh conf: 22.5*; mABHD4 conf: 16.8

How did COc1cccc(C(=O)Nc2ccc(C)cc2)c1 do in these assays?
HTRA1 inhibitor: -9.7; ABHD4 inh: -8.9; SIAE inh: -2.6; PRMT1 inh: -2.8; TCR-CD3 inh: 0.1

Results for O=C(Nc1ccc(N2C(=O)[C@@H]3[C@H](C2=O)[C@@H]2C=C[C@H]3C2)c(Cl)c1)c1ccccn1 ?
ABHD4 inh: 3.9; SIAE inh: -5.4; PRMT1 inh: -2.1

What do the screens show for `S=C(NCc1ccccc1)Nc1cccc(Cl)c1`?
HTRA1 inhibitor: -24.8; ABHD4 inh: -6.3; SIAE inh: 12.7; PRMT1 inh: 3.3; TCR-CD3 inh: -6.8

Results for CCCCn1c(CNC(=O)CCC)nc2ccccc21 ?
HTRA1 inhibitor: 4.8; ABHD4 inh: 5.2; SIAE inh: 1.5; PRMT1 inh: -10.4; TCR-CD3 inh: 4.7

How did Cc1coc2c(C)c3oc(=O)c(CCC(=O)N(C)CC(=O)O)c(C)c3cc12 do in these assays?
HTRA1 inhibitor: 5.8; ABHD4 inh: -2.2; SIAE inh: 2.4; PRMT1 inh: -2.2; TCR-CD3 inh: 4.4

How did CC(=O)c1sc(N/N=C\c2c(O)ccc3ccccc23)nc1C do in these assays?
HTRA1 inhibitor: 38.6*; ABHD4 inh: 31.1*; SIAE inh: 13.9; PRMT1 inh: 0.4; TCR-CD3 inh: 7.4; HTRA1 conf: 43.6*; mABHD4 conf: 28.0

What do the screens show for `CCOc1ccc(/C=C2/SC(=S)N(C(C(=O)O)c3ccccc3)C2=O)cc1OCC` (centres undefined)?
HTRA1 inhibitor: -0.7; ABHD4 inh: -4.1; SIAE inh: -1.2; PRMT1 inh: -0.1; TCR-CD3 inh: 2.6

What do the screens show for `O=[N+]([O-])c1ccc(Cl)c2c1C1C=CCC1C(c1ccccn1)N2` (centres undefined)?
HTRA1 inhibitor: 59.8*; ABHD4 inh: 43.1*; SIAE inh: 11.6; PRMT1 inh: 13.7; TCR-CD3 inh: 3.0; HTRA1 conf: 43.2*; mABHD4 conf: 73.7*

How did Cc1ccc(O)c(N=CC2=C(O)c3ccccc3C2=O)c1 do in these assays?
HTRA1 inhibitor: 43.6*; ABHD4 inh: 34.0*; SIAE inh: -0.6; PRMT1 inh: 3.5; TCR-CD3 inh: 11.6; HTRA1 conf: 75.8*; mABHD4 conf: 46.4*

How did COc1cc(Sc2ccc(C)cc2)c(OC)cc1N do in these assays?
HTRA1 inhibitor: 45.8*; ABHD4 inh: 33.9*; SIAE inh: 0.2; PRMT1 inh: 35.2*; TCR-CD3 inh: -6.8; HTRA1 conf: 43.7*; mABHD4 conf: 41.1*

Results for CCC(=Nc1ccc(N)cc1)C1=C(O)C(C(=O)OC)C(C)(C)CC1=O (centres undefined) ?
HTRA1 inhibitor: 53.2*; ABHD4 inh: 82.0*; SIAE inh: 24.8*; PRMT1 inh: 11.0; TCR-CD3 inh: 68.0*; HTRA1 conf: 1.4; BSA probe FL: 12.1; TCR-CD3 inh conf: 9.2; mABHD4 conf: 22.9

Results for Nc1c(/C=C2/C=CC(=O)C(O)=C2)c(=O)nc2sc(CC(=O)N3CCCC3)nn12 ?
HTRA1 inhibitor: 10.0; ABHD4 inh: 19.2; SIAE inh: 3.6; PRMT1 inh: 4.6; TCR-CD3 inh: 15.6

What do the screens show for `Cc1ccc(NC(=S)NNc2ccc(C(=O)O)cc2[N+](=O)[O-])cc1C`?
HTRA1 inhibitor: 48.8*; ABHD4 inh: 69.5*; SIAE inh: 7.5; PRMT1 inh: 2.2; TCR-CD3 inh: 28.1*; HTRA1 conf: 40.6*; BSA probe FL: -4.3; TCR-CD3 inh conf: 14.9; mABHD4 conf: 47.4*

How did Cc1cc(O)c(N=Cc2cc3c(cc2[N+](=O)[O-])OCO3)cc1C do in these assays?
HTRA1 inhibitor: 51.7*; ABHD4 inh: 45.0*; SIAE inh: 8.4; PRMT1 inh: 25.3*; TCR-CD3 inh: -7.4; HTRA1 conf: 6.4; PRMT1 inh conf: 22.4*; mABHD4 conf: 20.7

How did Cc1ccc2c(c1)C1C=CCC1C(C(=O)NCCCN1CCOCC1)N2 (centres undefined) do in these assays?
HTRA1 inhibitor: 12.6; ABHD4 inh: 8.7; SIAE inh: 8.0; PRMT1 inh: 3.1; TCR-CD3 inh: -0.2

How did Nc1[nH]n(-c2ccccc2)c(=O)c1N=Nc1ccc(F)cc1 do in these assays?
ABHD4 inh: 27.0; SIAE inh: 11.4; PRMT1 inh: 0.9

How did Cn1c2ccccc2c2ccc3c(c21)C(=O)C=CC3=O do in these assays?
HTRA1 inhibitor: 40.2*; ABHD4 inh: 42.0*; SIAE inh: -2.1; PRMT1 inh: 10.2; TCR-CD3 inh: 8.4; HTRA1 conf: 63.1*; mABHD4 conf: 72.0*
